In the library only some 1.5% were active in any assay of this set; here they are far more common.
PPC-1+TRAIL kill = compounds killing PPC-1 cancer cells with TRAIL present, primary screen, TRAIL potentiator project, ATPLite luminescence, uHTS; 220,000 tested, 0.41% active; AID 1443, 2008; cell killing (% activity), % at 4 µM or 5 µM; PPC-1 cells + TRAIL, ATPLite viability luminescence;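 active = cell killing above 50% in the first pass at 4 µM, then a duplicate retest at 5 µM averaging 50% or more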
FLuc act counter = FLuc activators, initial screening, artefact control for FLuc-dependent activation tests, biochemical, ATPlite luminescence | AID 1027, 2008 | activation factor at 10 µM | 200,000 tested, under 10 active | ATPlite luciferase biochemical, 10 min; 0 = ATP-free wells, 1 = DMSO control;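 active = luciferase activation factor, scaled between plate controls, of at least 2 with compound at 10 µM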
Target sequence (P08659 whole entry, looked up): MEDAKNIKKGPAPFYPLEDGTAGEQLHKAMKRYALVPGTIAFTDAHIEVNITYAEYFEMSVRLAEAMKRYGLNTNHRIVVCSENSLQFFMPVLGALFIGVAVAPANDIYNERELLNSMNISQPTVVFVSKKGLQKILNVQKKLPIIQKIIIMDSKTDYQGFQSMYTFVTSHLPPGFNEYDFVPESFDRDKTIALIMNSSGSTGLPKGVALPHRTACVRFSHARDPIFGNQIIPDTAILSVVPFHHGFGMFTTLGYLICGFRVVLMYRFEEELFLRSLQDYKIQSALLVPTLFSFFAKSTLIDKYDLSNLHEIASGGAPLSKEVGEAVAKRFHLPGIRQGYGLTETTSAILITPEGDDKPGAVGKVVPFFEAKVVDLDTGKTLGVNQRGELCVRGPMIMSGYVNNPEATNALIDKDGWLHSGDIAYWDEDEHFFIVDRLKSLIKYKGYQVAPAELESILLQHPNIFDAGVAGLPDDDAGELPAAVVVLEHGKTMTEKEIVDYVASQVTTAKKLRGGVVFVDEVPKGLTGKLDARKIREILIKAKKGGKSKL
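Assay system – cell-free luciferase reagent · Medium – PBS-based ATP solution · Dosing – test compounds dosed from 2 mM stocks in 100% DMSO · Timing – 10 min, room temperature · Technique – light output (luminescence) · Measure – luminescence gain marking luciferase activators · Controls – No-ATP low control, compound-free enzyme-plus-ATP high control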
FLuc inhib CS = firefly luciferase enzyme inhibitors, primary screen, artefact control for luciferase-based inhibitor screens, biochemical, luminescence, ATPLite; Luciferin 4-monooxygenase (Photinus pyralis), P08659; 10 min; inhibition, % at 10 µM; 200,000 tested, 1.5% active; AID 1006, 2008;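 active = inhibition above about 50% when tested at 10 µM, limit read from the data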
C8 TRAIL sens = viability loss with TRAIL in NB7+C8 cells, primary screen, TRAIL sensitizer project, cell-based, ATPlite luminescence | inhibition (viability loss, TRAIL sensitization), % at 10 µM | 360,000 tested, 1% active | AID 624354, 2012;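 active = compounds causing at least 50% loss of cell viability in the single-dose screen, relative to plate controls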
Hits are given with their value; 0 = inactive; - = not tested or not shown.

SMILES	PPC-1+TRAIL kill	FLuc act counter	FLuc inhib CS	C8 TRAIL sens
c1ccc(-c2cnc(-c3ccccn3)nn2)cc1	-	-	-	58
Nc1cnnc(N/N=C\c2ccccc2)c1Cl	-	-	-	49
COc1ccc(C(=O)Nc2nc3ccccc3[nH]2)cc1	-	-	-	91
O=C(Nc1nc2ccccc2[nH]1)c1cccc([N+](=O)[O-])c1	0	0	0	0
O=S(=O)(c1c(F)cccc1F)N(CCc1ccc(F)cc1)C[C@@H](O)COCc1ccccc1	-	-	-	0
CC(C)(C)c1ccc(-c2noc(CCC(=O)Nc3cccnc3)n2)cc1	-	-	-	50.1
C/C(=N\NC(=O)c1ccc(F)cc1)c1cccc(NC(=O)c2ccco2)c1	0	0	50	0
O=c1[nH]n(-c2ccc(F)cc2)c2ncccc12	0	0	0	0
O=c1[nH]c(CCl)nc2cc(-c3ccc(F)cc3)sc12	-	-	-	81
CC(C)c1ccc(NC(=O)C(=O)C2C(=O)Nc3ccccc32)cc1 (configuration not stated)	0	0	52	0
CC(C)(C)c1ccc(C(=O)Nc2ccc(CC(=O)O)cc2)o1	0	0	51	0
COCCCNC(=S)NCCNc1nc2c(C)c(C)ccc2cc1C#N	0	0	0	0
O=Nc1c(O)c2ccccc2c2ccccc12	-	-	-	92
c1ccc(-c2noc(-c3ccncc3)n2)nc1	0	0	0	0
NC(CCc1ccccc1)c1csc(NC(=O)Nc2ccccc2Oc2ccccc2)n1 (configuration not stated)	-	-	-	87
COc1ccc(C2CC(c3cccs3)=NN2C(=O)CCl)cc1OC (configuration not stated)	-	-	-	96
Nc1ccn([C@@H]2O[C@H](CNCc3ccc(OCC(=O)Nc4nccs4)cc3)[C@@H](O)[C@H]2O)c(=O)n1	-	-	-	0
O=C(N/N=C/c1ccc[nH]1)c1ccc(COc2cccc3cccnc23)cc1	0	0	0	63
CCOc1ccc(N=Cc2c(C)[nH]n(-c3nc4ccccc4[nH]3)c2=O)cc1	74	0	70	87
c1cnc2nc(-c3ccc4c(c3)OCO4)cn2c1	0	0	55	0
O=C(/C=C/Nc1ccc(F)cc1F)c1cccs1	63	0	98	93
COc1ccc(C2CC(c3cccs3)=NN2C(=O)CCC(=O)O)cc1 (configuration not stated)	-	-	-	0
C/C(=N\NC(=O)c1ccc(Cl)cc1)c1cccc(NC(=O)c2cccnc2)c1	0	0	63	0
COc1ccc(OC)c(NC(=O)NCc2ccc(F)cc2)c1	0	0	0	0
CCc1ccccc1C1C(=O)c2ccccc2C1=O	-	-	-	48
SMILES	PPC-1+TRAIL kill	FLuc act counter	FLuc inhib CS	C8 TRAIL sens
Cc1ccc(C(=O)O/N=C(\N)c2ccc(Br)cc2)cc1C	0	0	0	86
CCc1cc2c(=O)c(-c3ccc4c(c3)OCCO4)coc2cc1OC(=O)c1ccco1	0	0	0	71
Cc1[nH]n(-c2ccccc2)c(=O)c1C=Nc1cnc2ccccc2c1	0	0	0	0
O=C(N/C(=C/c1ccccc1F)C(=O)N1CCCCC1)c1ccccc1	-	-	-	0
N#C/C(=C/c1cccs1)c1nc2ccccc2[nH]1	0	0	0	0
COCCn1c(C)cc(C2=NNC(=Nc3ccc(Cl)cc3Cl)SC2)c1C	0	0	0	0
COc1ccc(-c2csc(NC(=O)C3CCN(c4ncnc5sc(C)c(C)c45)CC3)n2)cc1OC	-	-	-	69.0
C=CCN=C1NN=C(c2cc(C)n(CCOC)c2C)CS1	0	0	89	0
O=C(/C=C\Nc1cccc(F)c1)c1cccs1	0	0	79	0
Cc1ccc2nsnc2c1NS(=O)(=O)c1c(C)ccc2nsnc12	0	0	0	0
N#Cc1nc(Nc2cccc(Cl)c2)c2ncn(C3CCCC3)c2n1	-	-	-	52
CC(C)N(C(=O)c1ccc(Cc2cn(C)c3ccccc23)nc1)C(C)C	-	-	-	0

Bioassay records as filed in PubChem.
